TCR CD3 inh: inhibitors of human TCR-CD3 interaction. AID 651800. inhibition, % at 9.4 µM. 360,000 compounds, 0.37% hits. TAMRA-labeled TCR probe fluorescence, biochemical; in the data active = inhibition above about 19%;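 also: recombinant mutant TCR 2C K166C tagged with TAMRA read by polarization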
HTRA1 inh: inhibitors of human serine peptidase HTRA1; Q92743; AID 504803; recombinant HTRA1, FP-rhodamine activity-based probe, fluorescence polarization; inhibition, % at 5.96 µM; 340,000 compounds, 0.5% hits; in the data active = inhibition above about 36%
rCAG binder-1: r(CAG) repeat RNA binding; TO-PRO-1 dye displacement fluorescence; inhibition, % at 3 µM; 370,000 compounds, 1.3% hits; AID 651821;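 active = inhibition above the plate cutoff, the mean of all test compounds on that plate plus 3 SD, cut at about 35% in these data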;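 also: higher means more dye released from RNA so lower well fluorescence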
SIAE primary: inhibitors of human sialic acid acetylesterase SIAE | inhibition, % at 9.66 µM | SIAE FP-Rh probe binding, fluorescence polarization | 370,000 compounds, 0.69% hits;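 active = inhibition above a cutoff: mean of compounds within the control limits plus 3 SD of those, cut at about 17% in these data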
Target sequence (Q9HAT2 whole entry, looked up): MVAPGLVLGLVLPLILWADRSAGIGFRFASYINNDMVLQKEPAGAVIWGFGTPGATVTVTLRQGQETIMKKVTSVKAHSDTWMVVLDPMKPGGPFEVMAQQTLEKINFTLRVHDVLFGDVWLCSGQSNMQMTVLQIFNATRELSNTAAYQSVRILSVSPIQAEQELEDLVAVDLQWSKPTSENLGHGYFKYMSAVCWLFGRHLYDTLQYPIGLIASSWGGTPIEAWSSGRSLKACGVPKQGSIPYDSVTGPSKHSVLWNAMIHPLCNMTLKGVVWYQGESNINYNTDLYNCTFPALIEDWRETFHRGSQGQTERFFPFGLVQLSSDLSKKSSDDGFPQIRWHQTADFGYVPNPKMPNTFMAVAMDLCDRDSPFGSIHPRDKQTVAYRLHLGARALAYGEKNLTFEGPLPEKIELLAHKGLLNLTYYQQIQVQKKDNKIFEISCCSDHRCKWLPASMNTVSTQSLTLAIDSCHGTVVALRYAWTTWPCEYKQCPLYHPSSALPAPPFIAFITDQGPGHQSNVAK
ABHD4 inh: inhibitors of mouse ABHD4. Q8VD66. purified mABHD4, FP-Rh probe fluorescence polarization. inhibition, % at 8.92 µM. 370,000 compounds, 0.54% hits. AID 720543;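 active = inhibition exceeding the mean over every tested compound plus 3 SD, cut at about 30% in these data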
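assay system = mABHD4 protein | compound dosing = single nominal dose of 8.92 µM, 0.89% DMSO final | read-out basis = percent inhibition of probe binding, normalized to plate controls | schedule = Enzyme–compound pre-incubation 45 min, then probe 60 min, both 25 °C | detection = fluorescence polarization, excitation 525 nm, emission 598 nm, BODIPY TMR filters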
rCAG bind conf: r(CAG) RNA repeat binding, confirmation; TO-PRO-1 dye displacement fluorescence; inhibition, % at 3 µM; 4,300 compounds, 70% hits; shares compounds with rCAG binder-1;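 active = inhibition above a per-plate cutoff, the mean inhibition of sample wells plus 3 SD, cut at about 35% in these data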;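 also: loss of TO-PRO-1 fluorescence as compound displaces dye from 1x1 AA loop RNA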
dCAG dye counter: DNA CAG dye complex inhibition counter-screen. shares compounds with rCAG binder-1. d(CAG) DNA oligo TO-PRO-1 dye displacement, fluorescence. inhibition, % at 3 µM. 4,300 compounds, 94% hits;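 active = inhibition above its plate's cutoff, the mean test-well inhibition plus 3 SD, cut at about 4.8% in these data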;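 also: hits displace the dye from DNA and so lower well fluorescence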
DNA CAG DR: disrupts DNA CAG TO-PRO-1 complex in dose response | shares compounds with rCAG binder-1 | 250 compounds, 20% hits | AID 686960 | IC50, µM | DNA CAG/GTC duplex TO-PRO-1 dye displacement fluorescence; in the data active = IC50 below about 10 µM
dCAG DNA bind: DNA CAG dye complex inhibition, late stage dose response. shares compounds with rCAG binder-1. d(CAG) DNA duplex TO-PRO-1 dye displacement, fluorescence. IC50, µM. 30 compounds, 80% hits
rCAG binder-2: r(CAG) repeat RNA binding, TO-PRO-1 displacement | shares compounds with rCAG binder-1 | r(CAG) RNA TO-PRO-1 dye displacement, fluorescence | IC50, µM | 30 compounds, 100% hits
Numbers stand for hits. Most compounds without a hit are left out; they make up all but 2.5% or so of the library. Unless noted, no rule for the calls is given here.

How did CC(=O)OCC(=O)C1CCC2C3CC=C4CC(O)CCC4(C)C3CCC12C (centres undefined) do in these assays?
TCR CD3 inh: inactive; HTRA1 inh: inactive; rCAG binder-1: inactive; SIAE primary: inactive; ABHD4 inh: inactive

How did CCn1nc(NS(=O)(=O)c2ccc([N+](=O)[O-])cc2)c2cc3cccc(C)c3nc21 do in these assays?
TCR CD3 inh: inactive; HTRA1 inh: inactive; rCAG binder-1: 85; SIAE primary: inactive; ABHD4 inh: inactive; rCAG bind conf: 69; dCAG dye counter: 31

How did Cc1ccc(O)c(CNn2cnnc2)c1 do in these assays?
TCR CD3 inh: inactive; HTRA1 inh: inactive; rCAG binder-1: inactive; SIAE primary: inactive; ABHD4 inh: inactive

How did O=C(c1ccoc1)N1CCN(c2cc(-c3ccco3)nc3cc(-c4ccccc4)nn23)CC1 do in these assays?
TCR CD3 inh: inactive; HTRA1 inh: inactive; rCAG binder-1: inactive; SIAE primary: inactive; ABHD4 inh: inactive

How did O=C(N/N=C/c1ccccc1O)c1ccc2c(c1)OCO2 do in these assays?
TCR CD3 inh: inactive; HTRA1 inh: inactive; rCAG binder-1: inactive; SIAE primary: inactive; ABHD4 inh: inactive

How did Cc1ccc(NC(=S)N(Cc2cccc(Br)c2)CC2CCC(C(=O)O)CC2)cc1 (centres undefined) do in these assays?
TCR CD3 inh: inactive; HTRA1 inh: inactive; rCAG binder-1: inactive; SIAE primary: inactive; ABHD4 inh: inactive

How did O=C(CC1C[C@H](C(=O)N2CCOCC2)[C@@]2(CCC3CCCC3)c3[nH]c4ccccc4c3CCN2C1=O)NCCCn1ccnc1 (some centres undefined) do in these assays?
TCR CD3 inh: inactive; HTRA1 inh: inactive; rCAG binder-1: 35.1; SIAE primary: inactive; ABHD4 inh: inactive; rCAG bind conf: inactive; dCAG dye counter: inactive

What do the screens show for `CC(Sc1nc2ccccc2c(=O)n1C)C(=O)NC1CCCCC1C` (centres undefined)?
HTRA1 inh: inactive

How did CC(C)(C)OC(=O)[C@H](Cc1ccccc1)NC(=O)c1[nH]cnc1C(=O)Nc1ccccc1F do in these assays?
TCR CD3 inh: inactive; HTRA1 inh: inactive; rCAG binder-1: inactive; SIAE primary: inactive; ABHD4 inh: inactive

What do the screens show for `Cc1[nH]n(-c2ccccc2)c(=O)c1C(c1ccc(O)c([N+](=O)[O-])c1)c1c(C)[nH]n(-c2ccccc2)c1=O`?
TCR CD3 inh: inactive; HTRA1 inh: inactive; rCAG binder-1: 46; SIAE primary: inactive; ABHD4 inh: inactive; rCAG bind conf: inactive; dCAG dye counter: 7.8

Results for CN(C)S(=O)(=O)c1cccc(C(=O)Nc2cc3c(cc2C(=O)O)OCCCO3)c1 ?
TCR CD3 inh: inactive; HTRA1 inh: inactive; rCAG binder-1: 38.9; SIAE primary: inactive; ABHD4 inh: inactive; rCAG bind conf: inactive; dCAG dye counter: 5.2

How did CC1CCN(S(=O)(=O)c2cnc(Cl)c(Br)c2)CC1 do in these assays?
TCR CD3 inh: inactive; HTRA1 inh: inactive; rCAG binder-1: inactive; SIAE primary: inactive; ABHD4 inh: inactive

How did CCCC1NC(=O)c2cccnc2-n2c1nc1ccccc1c2=O (centres undefined) do in these assays?
TCR CD3 inh: inactive; HTRA1 inh: inactive; rCAG binder-1: inactive; SIAE primary: inactive; ABHD4 inh: inactive

What do the screens show for `CCCN1C(=O)/C(=C/c2ccccc2OCc2ccc(C(=O)O)cc2)NC1=S`?
TCR CD3 inh: inactive; HTRA1 inh: inactive; rCAG binder-1: 39.1; SIAE primary: inactive; ABHD4 inh: inactive; rCAG bind conf: inactive; dCAG dye counter: 8.1

What do the screens show for `Fc1ccc(-c2n[nH]c(=S)n2N=Cc2ccc(-c3ccccc3)cc2)cc1`?
rCAG binder-1: 43.9; SIAE primary: inactive; ABHD4 inh: inactive; rCAG bind conf: 39.6; dCAG dye counter: 16.1

What do the screens show for `CCCCn1cnc2cc(NCc3cccc(OC)c3O)ccc21`?
TCR CD3 inh: inactive; HTRA1 inh: inactive; rCAG binder-1: inactive; SIAE primary: inactive; ABHD4 inh: inactive

What do the screens show for `O=C(O)Cn1nnc(-c2ccc(OCc3ccccc3Cl)cc2)n1`?
TCR CD3 inh: inactive; HTRA1 inh: inactive; rCAG binder-1: 39; SIAE primary: inactive; ABHD4 inh: inactive; rCAG bind conf: inactive; dCAG dye counter: inactive

What do the screens show for `Cc1cccc(C2(c3cccc(C)c3)CC2C(=O)Nc2ccc([N+](=O)[O-])cc2O)c1` (centres undefined)?
TCR CD3 inh: inactive; HTRA1 inh: inactive; rCAG binder-1: 49.1; SIAE primary: inactive; ABHD4 inh: inactive; rCAG bind conf: 52.0; dCAG dye counter: 21.9

Results for O=[N+]([O-])c1ccccc1S(=O)(=O)Nc1ccc(-c2ccc(N3CCCC3)nn2)cc1 ?
TCR CD3 inh: inactive; HTRA1 inh: inactive; rCAG binder-1: 37; SIAE primary: inactive; ABHD4 inh: inactive; rCAG bind conf: 38; dCAG dye counter: 16

What do the screens show for `Fc1cccc2sc(Nc3nc4cc5c(cc4s3)OCCO5)nc12`?
TCR CD3 inh: inactive; HTRA1 inh: inactive; rCAG binder-1: inactive; SIAE primary: inactive; ABHD4 inh: inactive

How did COc1cc(C(=O)Nc2c(C(=O)O)[nH]c3ccc(Br)cc23)cc(OC)c1OC do in these assays?
TCR CD3 inh: inactive; HTRA1 inh: inactive; rCAG binder-1: 83.8; SIAE primary: inactive; ABHD4 inh: inactive; rCAG bind conf: 78.2; dCAG dye counter: 40.3

How did Cc1ccc(S(=O)(=O)Nc2ccc(Br)cc2/C=N/n2cnnc2)cc1 do in these assays?
TCR CD3 inh: inactive; HTRA1 inh: inactive; rCAG binder-1: 45; SIAE primary: inactive; ABHD4 inh: inactive; rCAG bind conf: 39; dCAG dye counter: 13

How did COc1cc([N+](=O)[O-])ccc1NC(=O)Cc1ccc(F)cc1 do in these assays?
TCR CD3 inh: inactive; HTRA1 inh: inactive; rCAG binder-1: inactive; SIAE primary: inactive; ABHD4 inh: inactive

How did S=c1[nH]nc(Cc2c[nH]c3ccccc23)o1 do in these assays?
TCR CD3 inh: inactive; HTRA1 inh: inactive; rCAG binder-1: inactive; SIAE primary: inactive; ABHD4 inh: inactive

How did O=C(Nc1ccc(S(=O)(=O)N2CCOCC2)cc1)c1cc(-c2ccccc2O)n[nH]1 do in these assays?
TCR CD3 inh: inactive; HTRA1 inh: inactive; rCAG binder-1: 35; SIAE primary: inactive; ABHD4 inh: inactive; rCAG bind conf: inactive; dCAG dye counter: 7.9
